Series [1] has as its system primary human skeletal muscle cells (proliferating, differentiating, differentiated). In words: MTS cell viability assay. The format is cell-based. Conditions: 48 h.
In series [2] the test system is primary human skeletal myotubes. In words: TUNEL assessment of apoptotic myonuclei. As to conditions: 5 µM, 48 h. In kind it is cell-based. The method, boiled down: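 Coverslip-grown myotubes exposed 48 h to test compound or 0.1% DMSO vehicle; fixed in 4% paraformaldehyde/PBS (pH 7.4) 20 min RT, permeabilized with 0.1% Triton X-100 in 0.1% sodium citrate 10 min at 4°C. TdT/fluorescein-dUTP labelling 60 min at 37°C, humidified, dark; DAPI counterstain. DNase I positive and label-only negative controls. Positive myonuclei counted over multiple sections as % of DAPI nuclei.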

The next series relates to Bax. In words: Western immunoblot of Bax. The format is cell-based, human. Conditions: 5 µM, 48 h.
The test system of another series is primary human myotubes. In words: Mitochondrial superoxide production, MitoSOX Red flow cytometry. The format is cell-based. As to conditions: 5 µM, 48 h.
A further series relates to Bcl-2. In words: Western immunoblot of Bcl-2. As to conditions: 5 µM, 48 h. The format is cell-based, human.
In another series the test system is isolated myofibers. As to conditions: 50 µM simvastatin; ref Sirvent et al. 29; cited from earlier work.
In series [3] the test system is citrate synthase activity in primary human myotubes. In words: Citrate synthase activity in myotubes. In kind it is cell-based. As to conditions: simvastatin-treated myotubes.
Series [4] concerns primary human skeletal myotubes. As to the kind of experiment: Intracellular ROS generation, DCF-DA staining. The format is cell-based. As to conditions: simvastatin treated myotubes.
The test system is the same in series [5]. In words: Morphological imaging and cell counting of myotubes. In kind it is cell-based. Conditions: 5 µM.
Another series concerns mitochondrial PTP. Conditions: ref Velho et al. 37; cited from earlier work.

Data on 2 molecules can be found in publication PMC3313473 (Free radical biology & medicine, 2011).

Take `CC(O)(CCO)CC(=O)O` (stereo not shown) [mevalonate]: the “Effect of mevalonate on simvastatin-induced decrease in cell viability” value was “prevented” in series [1] (differentiating cells, 1 µM simvastatin + 50 µM mevalonate) and “prevented” in [1] (proliferating cells, 5 µM simvastatin + 50 µM mevalonate).

Regarding `CCC(C)(C)C(=O)O[C@H]1C[C@@H](C)C=C2C=C[C@H](C)[C@H](CC[C@@H]3C[C@@H](O)CC(=O)O3)[C@H]21` [simvastatin], the “TUNEL-positive nuclei compared with control” value in series [2] was “More TUNEL-positive nuclei”. Besides, the “Bax protein levels higher than control” value in the series on Bax was determined as 53%. Besides, in the series on primary human myotubes, the “Increase in O2•− generation compared to DMSO control” value is “approximately 44%”. Besides, the “MitoSOX Red mean fluorescence intensity” value in the series on primary human myotubes (representative histogram) is reported as 46.1 counts. Further, the “Bcl-2 protein levels greater than DMSO control” value in the series with Bcl-2 is 100%. Besides, the “Maximal ADP-stimulated respiration supported by complex I substrates (glutamate + malate)” value in the series on isolated myofibers is given as “significantly impaired”. The molecule further displayed a Citrate synthase activity in series [3] of 9.89 ± 1.04 µmol/g/min. Further, in series [1] (Homo sapiens, read-out: IC50 for viability, proliferating cells, 48 h, MTS), the IC50 is 5 µM. The “DCF-DA staining compared with control” value in series [4] is “increased staining”. Also, the “Changes in the morphology of myotubes” value in series [5] (24 h) is “not visible”. Besides, in series [5] (48 h), the “Changes in the morphology of myotubes” value was “less dense and atrophied”; the “Fewer myotubes compared with DMSO-treated controls” value is reported as 22.3%; the Myotube cell number is 0.87 × 10^6 cells/ml. Moreover, the “In vivo and in vitro calcium-dependent mitochondrial PTP opening” value in the series with mitochondrial PTP is “increased”.
